# Values joined by “and” are separate entries in the source; they are usually repeats but may differ in a detail not shown here. Equal values may be shown once.
# What was measured:
# Leishmania amazonensis = assay: Tested for growth inhibitory activity against Leishmania amazonensis promastigotes; type: functional, organism-based
# How it was run: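 L. amazonensis promastigotes (MHOM/BR/77/LTB0016), grown at 25 °C in LIT medium with 10% heat-inactivated FCS, harvested late log phase, adjusted to 4×10^6/mL. Drugs in DMSO (≤1.6% v/v) at 160 to 5 μg/mL; 24 h incubation; parasites counted in Neubauer chamber; inhibition versus DMSO and untreated controls; IC50 by linear regression of inhibition against log concentration.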
# [1] = pKa was determined; type: physicochemical
# [2] = Partition coefficient (logP); type: physicochemical; conditions: octanol/water
# How it was run: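 Shake-flask octanol/aqueous buffer pH 7.4 partition; compound stock 4 × 10^-3 M in 1,4-dioxane; phases shaken 1 h at 25.0 ± 0.1 °C, centrifuged 15 min; both layers read by UV at λmax 320–354 nm; three replicates. P taken as quotient of buffer and octanol concentrations. Some values instead calculated from unsubstituted parent log P plus hydrophobic fragmental constants (log PX = log PH + πX).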
smiles,measurement,setting,value
CCN(CC)Cc1cc(Nc2ccnc3cc(Cl)ccc23)ccc1O.Cl,IC50,Leishmania amazonensis,0.34 µg/mL and 950 nM
CCOC(=O)c1cnc2c(c(C)nn2C)c1Nc1cccc([N+](=O)[O-])c1,IC50,Leishmania amazonensis,6.11 µg/mL and 17.2 µM
same,pKa,[1],8.38
same,logP,[2],0.68
CCOC(=O)c1cnc2c(c(C)nn2C)c1Nc1ccccc1,IC50,Leishmania amazonensis,30.7 µg/mL and 98.9 µM
same,pKa,[1],8.23
same,logP,[2],0.96
CCOC(=O)c1cnc2c(c(C)nn2C)c1Nc1ccc(Cl)cc1,IC50,Leishmania amazonensis,1.34 µg/mL and 3.89 µM
same,pKa,[1],7.98
same,logP,[2],1.32
CCOC(=O)c1cnc2c(c(C)nn2C)c1Nc1ccc(F)cc1,IC50,Leishmania amazonensis,12.8 µg/mL and 39 µM
same,pKa,[1],8.14
same,logP,[2],0.7
CCOC(=O)c1cnc2c(c(C)nn2C)c1Nc1ccc([N+](=O)[O-])cc1,IC50,Leishmania amazonensis,114 µg/mL and 321 µM
same,pKa,[1],8.8
same,logP,[2],0.68
CCOC(=O)c1cnc2c(c(C)nn2C)c1Nc1ccc(Br)cc1,IC50,Leishmania amazonensis,4.57 µg/mL and 11.7 µM
same,pKa,[1],8.39
same,logP,[2],1.82
CCOC(=O)c1cnc2c(c(C)nn2C)c1Nc1ccc(OC)cc1,IC50,Leishmania amazonensis,10.9 µg/mL and 32 µM
same,pKa,[1],8.07
same,logP,[2],0.94
CCOC(=O)c1cnc2c(c(-c3ccccc3)nn2-c2ccccc2)c1Nc1ccc(O)cc1,IC50,Leishmania amazonensis,0.34 µg/mL and 750 nM
same,logP,[2],3.09
CCOC(=O)c1cnc2c(c(C)nn2C)c1Nc1cccc(Cl)c1,IC50,Leishmania amazonensis,4.79 µg/mL and 13.9 µM
same,pKa,[1],9.05
same,logP,[2],1.67
CCOC(=O)c1cnc2c(c(C)nn2-c2ccccc2)c1Nc1ccc(O)c(CN(CC)CC)c1,IC50,Leishmania amazonensis,0.18 µg/mL and 390 nM
same,logP,[2],2.05
CCOC(=O)c1cnc2c(c(C)nn2C)c1Nc1ccc(O)cc1,IC50,Leishmania amazonensis,1.37 µg/mL and 4.2 µM
same,pKa,[1],9.98
same,logP,[2],1.14
CCOC(=O)c1cnc2c(c(C)nn2C)c1Nc1cccc(OC)c1,IC50,Leishmania amazonensis,7.45 µg/mL and 21.9 µM
same,pKa,[1],7.64
same,logP,[2],0.94
CCOC(=O)c1cnc2c(c(-c3ccccc3)nn2-c2ccccc2)c1Nc1ccc(O)c(CN(CC)CC)c1,IC50,Leishmania amazonensis,0.06 µg/mL and 120 nM
same,logP,[2],3.45
CCOC(=O)c1cnc2c(c(C)nn2C)c1Nc1cccc(C)c1,IC50,Leishmania amazonensis,4.82 µg/mL and 14.9 µM
same,pKa,[1],7.06
same,logP,[2],2.27
CCOC(=O)c1cnc2c(c(C)nn2-c2ccccc2)c1Nc1ccc(O)cc1,IC50,Leishmania amazonensis,0.21 µg/mL and 550 nM
same,logP,[2],1.69
CCOC(=O)c1cnc2c(c(C)nn2C)c1Nc1ccc(C)cc1,IC50,Leishmania amazonensis,10.6 µg/mL and 32.6 µM
same,pKa,[1],8.61
same,logP,[2],1.52
N=C(N)c1ccc(OCCCCCOc2ccc(C(=N)N)cc2)cc1.O=S(=O)(O)CCO,IC50,Leishmania amazonensis,0.27 µg/mL and 460 nM

# Reference: ChEMBL document CHEMBL1137223, “Antileishmanial pyrazolopyridine derivatives: synthesis and structure-activity relationship analysis” (J Med Chem, 2004)
